According to ChEMBL document CHEMBL4330119 (J Med Chem, 2019):
Activity calls are given as the source filed them.

How the values were obtained:
[1] = biological target: Kappa-type opioid receptor (Mus musculus, UniProt P33534); experiment: Displacement of [3H]-diprenorphine from mouse KOR expressed in CHO cell membranes by competitive radioligand binding assay
Summary of the method: (§1)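 30 μg CHO membrane protein incubated with radioligand and varying competitor in TME buffer (50 mM Tris, 3 mM MgCl2, 0.2 mM EGTA, pH 7.4). Bound ligand separated by filtration. […] IC50 from Hill plots, converted to Ki by Cheng–Prusoff.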

[2] = biological target: Delta-type opioid receptor (Mus musculus, UniProt P32300); experiment: Displacement of [3H]-diprenorphine from mouse DOR expressed in CHO cell membranes by competitive radioligand binding assay; summary of the method: as §1
[3] = biological target: Mu-type opioid receptor (Mus musculus) (UniProt P42866); experiment: Antagonist activity at mouse MOR expressed in CHO cell membranes assessed as inhibition of DAMGO-stimulated [35S]GTPgammaS binding after 90 mins relative to DAMGO; format: functional
[4] = tested on: Mus musculus; experiment: In vivo antagonist activity at MOR in Swiss Webster mouse assessed reduction in morphine-induced antinociceptive effect by measuring morphine MPE at 10 mg/kg, sc preincubated for 5 mins followed by morphine addition and measured after 20 min post morphine challenge by tail immersion test relative to control; format: functional
Summary of the method: (§2)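 Male Swiss Webster mice, 5 per group. […] Baseline latency 2–4 s, 10 s cutoff. %MPE calculated per mouse. AD50 by least-squares linear regression, 95% CI by Bliss method.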

[5] = tested on: Mus musculus; experiment: Induction of withdrawal symptoms in morphine-pelleted Swiss Webster mouse model assessed as dog shakes at 1 mg/kg, sc measured after 72 hrs […] for 20 mins; format: organism-based; conditions: in vivo
Summary of the method: (§3)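 Withdrawal precipitated 72 h after implantation by sc compound, after 30 min habituation to an open Plexiglas chamber. Wet dog shakes, escape jumps and paw tremors counted over 20 min, five mice per group. Naloxone 1 mg/kg sc as reference.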

[6] = tested on: Mus musculus; experiment: Induction of withdrawal symptoms in morphine-pelleted Swiss Webster mouse model assessed as escape jumps at 1 mg/kg, sc measured after 72 hrs […] for 20 mins; format: organism-based; conditions: in vivo; summary of the method: as §3
[7] = tested on: Mus musculus; experiment: Induction of withdrawal symptoms in morphine-pelleted Swiss Webster mouse model assessed as paw tremors […] at 1 mg/kg, sc measured after 72 hrs […] for 20 mins; format: organism-based; conditions: in vivo; summary of the method: as §3
[8] = tested on: Mus musculus; experiment: Antinociceptive activity in Swiss Webster mouse at 10 mg/kg, sc measured after 20 min post dose by tail immersion test; format: functional, organism-based
Summary of the method: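 Male Swiss Webster mice, 7–8 weeks, 5 per group. Compound given sc, tail immersed in 56 ± 0.1 °C water 20 min later. Only mice with baseline latency of 2–4 s were used. 10 s cutoff. %MPE = [(test – control)/(10 – control)] × 100.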

[9] = tested on: Mus musculus; experiment: In vivo antagonist activity at MOR in sc dosed Swiss Webster mouse assessed reduction in morphine-induced antinociceptive effect by measuring morphine MPE preincubated for 5 mins followed by morphine addition and measured after 20 min post morphine challenge by tail immersion test; format: functional; summary of the method: as §2
[10] = tested on: Mus musculus; experiment: Induction of withdrawal symptoms in morphine-pelleted Swiss Webster mouse model assessed as dog shakes at 5 mg/kg, sc measured after 72 hrs […] for 20 mins; format: organism-based; conditions: in vivo; summary of the method: as §3
[11] = tested on: Mus musculus; experiment: Induction of withdrawal symptoms in morphine-pelleted Swiss Webster mouse model assessed as escape jumps at 5 mg/kg, sc measured after 72 hrs […] for 20 mins; format: organism-based; conditions: in vivo; summary of the method: as §3
[12] = tested on: Mus musculus; experiment: Induction of withdrawal symptoms in morphine-pelleted Swiss Webster mouse model assessed as paw tremors […] at 5 mg/kg, sc measured after 72 hrs […] for 20 mins; format: organism-based; conditions: in vivo; summary of the method: as §3
[13] = biological target: T1, Mu-type opioid receptor (Mus musculus, UniProt P42866); experiment: Displacement of [3H]-naloxone from mouse MOR expressed in CHO cell membranes by competitive radioligand binding assay; summary of the method: as §1
[14] = species: Mus musculus; experiment: Selectivity ratio of Ki for mouse DOR expressed in CHO cell membranes to Ki for mouse MOR expressed in CHO cell membranes; format: cell-based
Summary of the method: (§4)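 Ratio of Ki values from competition binding: 30 μg CHO membranes in TME pH 7.4, filtration. IC50 converted to Ki by Cheng–Prusoff.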

[15] = species: Mus musculus; experiment: Selectivity ratio of Ki for mouse KOR expressed in CHO cell membranes to Ki for mouse MOR expressed in CHO cell membranes; format: cell-based; summary of the method: as §4
[16] = biological target: T1, Mu-type opioid receptor; experiment: Antagonist activity at mouse MOR expressed in CHO cell membranes assessed as inhibition of DAMGO-stimulated [35S]GTPgammaS binding after 90 mins; format: functional
[17] = tested on: Mus musculus; experiment: Induction of withdrawal symptoms in morphine-pelleted Swiss Webster mouse model assessed as dog shakes at 10 mg/kg, sc measured after 72 hrs […] for 20 mins; format: organism-based; conditions: in vivo; summary of the method: as §3
[18] = tested on: Mus musculus; experiment: Induction of withdrawal symptoms in morphine-pelleted Swiss Webster mouse model assessed as escape jumps at 10 mg/kg, sc measured after 72 hrs […] for 20 mins; format: organism-based; conditions: in vivo; summary of the method: as §3
[19] = tested on: Mus musculus; experiment: Induction of withdrawal symptoms in morphine-pelleted Swiss Webster mouse model assessed as paw tremors […] at 10 mg/kg, sc measured after 72 hrs […] for 20 mins; format: organism-based; conditions: in vivo; summary of the method: as §3
[20] = tested on: Mus musculus; experiment: Induction of withdrawal symptoms in morphine-pelleted Swiss Webster mouse model assessed as dog shakes at 50 to 100 mg/kg, sc measured after 72 hrs […] for 20 mins; format: organism-based; conditions: in vivo; summary of the method: as §3
[21] = tested on: Mus musculus; experiment: Induction of withdrawal symptoms in morphine-pelleted Swiss Webster mouse model assessed as paw tremors […] at 50 to 100 mg/kg, sc measured after 72 hrs […] for 20 mins; format: organism-based; conditions: in vivo; summary of the method: as §3
[22] = tested on: Mus musculus; experiment: Induction of withdrawal symptoms in morphine-pelleted Swiss Webster mouse model assessed as escape jumps at 50 mg/kg, sc measured after 72 hrs […] for 20 mins; format: organism-based; conditions: in vivo; summary of the method: as §3

## CC(C)Cc1cnccc1C(=O)N[C@@H]1CC[C@@]2(O)[C@H]3Cc4ccc(O)c5c4[C@@]2(CCN3CC2CC2)[C@H]1O5
[1]
  Ki: 75.6 nM
[2]
  Ki: 149 nM
[3]
  Emax: 27.3%
[4]
  inhibition: inactive

## O=C(N[C@@H]1CC[C@@]2(O)[C@H]3Cc4ccc(O)c5c4[C@@]2(CCN3CC2CC2)[C@H]1O5)c1ccncc1C1CCCC1
[1]
  Ki: 8.16 nM
[2]
  Ki: 34 nM
[4]
  inhibition: inactive

## O=C(N[C@@H]1CC[C@@]2(O)[C@H]3Cc4ccc(O)c5c4[C@@]2(CCN3CC2CC2)[C@H]1O5)c1ccncc1C1CCCCC1
[1]
  Ki: 3.32 nM
[2]
  Ki: 11.2 nM
[3]
  Emax: 51.6%
[4]
  inhibition: inactive

## C=CCN1CC[C@]23c4c5ccc(O)c4O[C@H]2C(=O)CC[C@@]3(O)[C@H]1C5 [NALOXONE]
[5]
  Activity: Toxic
[6]
  Activity: Toxic
[7]
  Activity: Toxic

## N#Cc1cnccc1C(=O)N[C@@H]1CC[C@@]2(O)[C@H]3Cc4ccc(O)c5c4[C@@]2(CCN3CC2CC2)[C@H]1O5
[1]
  Ki: 2.74 nM
[2]
  Ki: 46.3 nM
[3]
  Emax: 26.1%
[8]
  Activity: inactive
[4]
  inhibition in vivo at 10 mg/kg: 7.8%
[9]
  ED50: 1.75 mg/kg
  inhibition: Dose-dependent effect
[5]
  Activity: Non-Toxic
[6]
  Activity: Non-Toxic
[10]
  Activity: Toxic
[11]
  Activity: Toxic
[12]
  Activity: Toxic

## O=C(N[C@@H]1CC[C@@]2(O)[C@H]3Cc4ccc(O)c5c4[C@@]2(CCN3CC2CC2)[C@H]1O5)c1ccncc1C(F)(F)F
[13]
  Ki: 0.43 nM
[1]
  Ki: 12.5 nM
[2]
  Ki: 61.8 nM
[14]
  Ratio Ki: 144
[15]
  Ratio Ki: 29.1
[16]
  EC50: 1.38 nM
[3]
  Emax: 31.9%
[4]
  inhibition: inactive

## O=C(N[C@@H]1CC[C@@]2(O)[C@H]3Cc4ccc(O)c5c4[C@@]2(CCN3CC2CC2)[C@H]1O5)c1ccncc1[N+](=O)[O-]
[1]
  Ki: 4.46 nM
[2]
  Ki: 95.6 nM
[3]
  Emax: 39.1%
[4]
  inhibition: inactive

## COC(=O)c1cnccc1C(=O)N[C@@H]1CC[C@@]2(O)[C@H]3Cc4ccc(O)c5c4[C@@]2(CCN3CC2CC2)[C@H]1O5
[1]
  Ki: 11.7 nM
[2]
  Ki: 137 nM
[3]
  Emax: 29.2%
[4]
  inhibition: inactive

## O=C(N[C@@H]1CC[C@@]2(O)[C@H]3Cc4ccc(O)c5c4[C@@]2(CCN3CC2CC2)[C@H]1O5)c1ccncc1C1CCCCCC1
[1]
  Ki: 5.16 nM
[2]
  Ki: 15 nM
[3]
  Emax: 48.3%
[4]
  inhibition: inactive

## O=C(N[C@@H]1CC[C@@]2(O)[C@H]3Cc4ccc(O)c5c4[C@@]2(CCN3CC2CC2)[C@H]1O5)c1ccncc1F
[1]
  Ki: 4.8 nM
[2]
  Ki: 157 nM
[4]
  inhibition in vivo at 10 mg/kg: 6.2%
[9]
  ED50: 2.82 mg/kg
[17]
  Activity: Non-Toxic
[18]
  Activity: Non-Toxic
[19]
  Activity: Non-Toxic
[20]
  Activity: Non-Toxic
[21]
  Activity: Toxic
[22]
  Activity: Non-Toxic

## CCc1cnccc1C(=O)N[C@@H]1CC[C@@]2(O)[C@H]3Cc4ccc(O)c5c4[C@@]2(CCN3CC2CC2)[C@H]1O5
[1]
  Ki: 9.18 nM
[2]
  Ki: 42.9 nM
[3]
  Emax: 41.6%
[4]
  inhibition: inactive

## O=C(N[C@@H]1CC[C@@]2(O)[C@H]3Cc4ccc(O)c5c4[C@@]2(CCN3CC2CC2)[C@H]1O5)c1ccncc1-c1ccccc1
[1]
  Ki: 3.42 nM
[2]
  Ki: 44.8 nM
[3]
  Emax: 44.4%
[4]
  inhibition: inactive

## O=C(O)c1cnccc1C(=O)N[C@@H]1CC[C@@]2(O)[C@H]3Cc4ccc(O)c5c4[C@@]2(CCN3CC2CC2)[C@H]1O5
[13]
  Ki: 0.76 nM
[1]
  Ki: 2.43 nM
[2]
  Ki: 55.6 nM
[14]
  Ratio Ki: 73.2
[15]
  Ratio Ki: 3.2
[16]
  EC50: 1.83 nM
[3]
  Emax: 29.3%
[4]
  inhibition: inactive
